Assay outcomes: PubChem, Broad Institute
This is a sample that favours compounds with a hit; in the whole collection about 1.3% have one here.
ERp5 block: inhibitors of human ERp5; 350,000 tested, 0.05% active; inhibition, % at 9.99 µM; AID 651711; ERp5 insulin aggregation, absorbance 650 nm, 90 min;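 active = mean replicate inhibition above about 25%, with every replicate also reaching it, limit read from the data, passing the limit was not always enough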
Target sequence (Q15084 whole entry, looked up): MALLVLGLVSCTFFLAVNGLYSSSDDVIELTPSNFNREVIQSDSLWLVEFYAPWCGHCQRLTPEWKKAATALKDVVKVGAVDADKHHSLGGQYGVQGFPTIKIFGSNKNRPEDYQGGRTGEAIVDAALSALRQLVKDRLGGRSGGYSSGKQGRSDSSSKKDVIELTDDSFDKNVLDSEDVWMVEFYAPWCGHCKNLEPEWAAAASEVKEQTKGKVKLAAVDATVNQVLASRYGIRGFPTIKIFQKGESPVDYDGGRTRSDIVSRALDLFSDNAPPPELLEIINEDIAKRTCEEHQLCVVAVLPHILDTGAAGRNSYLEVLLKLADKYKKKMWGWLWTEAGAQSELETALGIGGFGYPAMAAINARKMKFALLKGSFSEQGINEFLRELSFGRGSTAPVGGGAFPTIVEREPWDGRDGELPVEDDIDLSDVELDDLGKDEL
FN deposition inh: fibronectin deposition inhibition; inhibition, % at 12.6 µM; AID 743247; 350,000 tested, 0.086% active; AH1F fibroblasts, Alexa488-fibronectin deposition fluorescence, overnight;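 active = mean inhibition across replicates of 30% or more, regardless of how many single replicates reach that level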
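material = AH1F fibroblast monolayer depositing Alexa488-labelled fibronectin into matrix | amount = 10000 AH1F cells/well | buffer or medium = DMEM plus 2% serum, read in PBS | incubation = 1 h cell adhesion before compound, then overnight fibronectin incubation | detection = fluorescence at 485 nm excitation, 525 nm emission | evaluation = percent inhibition as loss of matrix-bound fibronectin fluorescence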
SIRT5 inh: sirtuin-5 (human) deacylase inhibition | Q9NXA8 | Purified SirT5, succinyl-peptide AMC, trypsin-coupled fluorescence | inhibition, % at 15 µM | 330,000 tested, 1.1% active | AID 652115; in the data active = inhibition above about 15%
AF4-AF9 inh: inhibitors of human MLL-AF4/AF9 interaction; P42568; AlphaScreen, biotin-AF4 peptide binding to FLAG-AF9; inhibition, % at 10 µM; 350,000 tested, 0.47% active;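 active = every replicate reaching a set inhibition limit, whatever the replicate mean, cut at about 25% in these data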
PDI turbidity: PDI (human) enzyme inhibition; P07237; PDI insulin aggregation turbidity, A650, 90 min; inhibition, % at 10 µM; 350,000 tested, 0.052% active; AID 588391;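 active = mean inhibition across replicates of 30% or more, whatever share of single replicates reach that level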
Large screens that a line does not name were inactive; ! = not confirmed by another sample.

O=C(O)/C=C/c1ccc([N+](=O)[O-])o1	none
Nc1ccc(C(=O)Nc2ccc3c(O)cc(S(=O)(=O)O)cc3c2)cc1	SIRT5 inh 65.8
O=C(Nc1cc(F)ccc1F)N1C[C@@H]2[C@H](c3ccccc31)[C@H](CO)N2Cc1ccncc1	SIRT5 inh 22 (no result: FN deposition inh, PDI turbidity)
COc1cccc(Cn2cnc(-c3ccccc3OC)c2C2CC2)c1	none (no result: SIRT5 inh, PDI turbidity)
Cc1ccc(Nc2nc(N)c([N+](=O)[O-])c(NCCO)n2)cc1C	none (no result: AF4-AF9 inh)
Cc1ccc(NC(=S)NN2CCN(C)CC2)c(C)c1	none
COc1ccc(/C=C/C(=O)O)cc1Cl	AF4-AF9 inh 43
CCOc1ccc(/C=N/NC(=O)C2CC2)cc1OC	none
COc1ccc(NC(=O)N(C)C[C@H]2OCCCC[C@@H](C)Oc3ccc(NC(=O)Cc4ccccc4)cc3C(=O)N([C@H](C)CO)C[C@@H]2C)cc1	SIRT5 inh 19 (no result: FN deposition inh, PDI turbidity)
CCC(C)(C)n1nnnc1C(c1cc2cc(C)ccc2[nH]c1=O)N1CCCc2ccccc21 (stereo unspecified)	SIRT5 inh 17.3 (no result: FN deposition inh)
CC(=O)NC(Cc1c[nH]c2ccccc12)C(=O)OCC(=O)N1CCN(S(=O)(=O)c2ccc(Cl)cc2)CC1 (stereo unspecified)	PDI turbidity 32
COCC#Cc1cnc2c(c1)C(=O)N([C@H](C)CO)C[C@@H](C)[C@H](CN(C)C(=O)NC1CCCC1)O2	ERp5 block 59 (no result: PDI turbidity)
C[C@@H]1CN([C@@H](C)CO)C(=O)c2cc(NC(=O)CCC(F)(F)F)ccc2O[C@@H]1CN(C)Cc1ccc(-c2ccccc2)cc1	none (no result: PDI turbidity)
NS(=O)(=O)c1ccc(CCNC(=O)CCS(=O)(=O)c2ccc(Br)cc2)cc1	SIRT5 inh 16
C[C@H](CO)N1C[C@H](C)[C@@H](CN(C)C(=O)Nc2ccccc2F)Oc2ncc(-c3ccccc3)cc2C1=O	none (no result: PDI turbidity)
Cc1ccc(S(=O)(=O)OCC(=O)Nc2ccc(C(=O)O)c(O)c2)cc1	SIRT5 inh 53
CCOC(=O)CCCCCC(=O)Nc1ccc2c(c1)C(=O)N([C@H](C)CO)C[C@@H](C)[C@@H](CN(C)S(=O)(=O)c1ccc(C)cc1)OCCCC[C@H](C)O2	SIRT5 inh 21 (no result: PDI turbidity)
CC(C)CN(C[C@H]1[C@H](c2ccccc2)[C@@H](CO)N1C(=O)C1CCC1)C(=O)C1CC1	none (no result: PDI turbidity)
COc1cc(/C=C(\C#N)C(=O)c2ccc(O)c(O)c2)cc(I)c1O	SIRT5 inh 20
C[C@@H]1CN([C@H](C)CO)C(=O)c2cc(-c3cccc(C#N)c3)cnc2O[C@@H]1CN(C)Cc1cncnc1	none (no result: PDI turbidity)
CN(Cc1ccccc1F)C(=O)c1ccc(NS(=O)(=O)c2ccc3[nH]c(=O)[nH]c3c2)cc1	SIRT5 inh 31
O=C(c1cccc(Cl)c1)C1CCCN(C(=O)c2ccc3c(c2)OCO3)C1 (stereo unspecified)	AF4-AF9 inh 31
O=C1CN(S(=O)(=O)Cc2ccccc2)C[C@H]2[C@H](c3ccc(C#CC4CC4)cc3)[C@H](CO)N12	none (no result: FN deposition inh, PDI turbidity)
COC1=C/C(=C/c2c(N)n3nc(CC(=O)N4CCCC4)sc3nc2=O)C=CC1=O	SIRT5 inh 30
COc1ccccc1C(=O)N1C[C@H]2[C@@H](c3ccccc31)[C@@H](CO)N2Cc1ccc(F)cc1	SIRT5 inh 16 (no result: FN deposition inh, PDI turbidity)
CON(C)C(=O)[C@H]1C[C@@H]2[C@H](C[C@@H](c3ccccc3)[C@H]1C)N(c1ccc(F)cc1)C(=O)N2CCCOc1ccccc1	none (no result: SIRT5 inh, PDI turbidity)
COc1cc(NC(=O)c2cccs2)c(C(=O)OCC(=O)c2cc(C)n(-c3ccc(F)cc3)c2C)cc1OC	none
C[C@@H]1CN([C@H](C)CO)S(=O)(=O)c2ccc(C#Cc3ccc(F)cc3)cc2O[C@@H]1CN(C)CC1CC1	none (no result: PDI turbidity)
C[C@@H]1CCCCO[C@@H](CN(C)C(=O)Nc2ccc(C(F)(F)F)cc2)[C@@H](C)CN([C@H](C)CO)C(=O)c2cc(NC(=O)Nc3ccc4c(c3)OCO4)ccc2O1	none (no result: PDI turbidity)
C[C@@H]1CCCCO[C@@H](CN(C)C(=O)CCCN(C)C)[C@@H](C)CN([C@H](C)CO)C(=O)c2cc(NS(=O)(=O)c3ccccc3)ccc2O1	SIRT5 inh 19 (no result: PDI turbidity)
Cc1ccc(S(=O)(=O)N2C[C@H]3n4c(=O)ccc(=O)n4C[C@H](OC(=O)NCc4ccccc4)[C@@]3(O)C2)cc1	none
COCCN1C(=O)/C(=C/c2ccc(Oc3ccc([N+](=O)[O-])cn3)c(OC)c2)SC1=Nc1ccccc1	none (no result: ERp5 block, SIRT5 inh, AF4-AF9 inh)
O=C(NCCCn1ccnc1)C1CC(c2ccccc2Cl)=NO1 (stereo unspecified)	AF4-AF9 inh 28.3
